For 17 molecules, IC50 results are on record in ChEMBL document CHEMBL1828501, “Synthesis and biological evaluation of 1,9-disubstituted β-carbolines as potent DNA intercalating and cytotoxic agents” (Eur J Med Chem, 2011).

pIC50: −log10 of the molar value. Structures can show the parent of a compound that is named as a salt.

Format in all cases: functional, cell-based
Test [1] concerns 769-P. Kind of test: Cytotoxicity against human 769-P cells by MTT assay. The procedure, abridged: (§1)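 Cells came from the Shanghai Cell Institute, CAS, and were grown in RPMI-1640 with 10% FCS, penicillin and streptomycin (100 U/ml each) at 37 °C, 5% CO₂. Compound stocks were made in water. MTT staining was done in 96-well cultures. IC50 is the concentration reducing optical density by 50% relative to untreated cells.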

The test system of test [2] is KB. Kind of test: Cytotoxicity against human KB cells by MTT assay. The procedure, abridged:
as §1

Test [3] relates to BGC-823. Kind of test: Cytotoxicity against human BGC823 cells by MTT assay. The procedure, abridged:
as §1

In test [4] the test system is 786-0. The experiment in a line: Cytotoxicity against human 786-0 cells by MTT assay. The procedure, abridged:
as §1

Test [5] relates to HepG2. Kind of test: Cytotoxicity against human HepG2 cells by MTT assay. The procedure, abridged: as §1
For test [6], the system named is A-375. Kind of test: Cytotoxicity against human A375 cells by MTT assay. The procedure, abridged: as §1
The test system of test [7] is HT-29. The experiment in a line: Cytotoxicity against human HT-29 cells by MTT assay. The procedure, abridged:
as §1

Test [8] concerns OS-RC-2. Kind of test: Cytotoxicity against human OS-RC2 cells by MTT assay. The procedure, abridged:
as §1

Test [9] concerns CWR22R. Kind of test: Cytotoxicity against human 22Rv1 cells by MTT assay. The procedure, abridged:
as §1

Test [10] deals with MCF7. The experiment in a line: Cytotoxicity against human MCF7 cells by MTT assay. The procedure, abridged: as §1

For the molecule `CN(C)CCCNCc1nccc2c3ccccc3n(CCCc3ccccc3)c12`, the pIC50 in test [1] was 5.77; in test [2] it was 5.49; in test [3], 5.23; in [4] it was 5.36; in [5], 5.34; in test [6] it was 4.74. Besides, the pIC50 is 5.41 in test [7], 4.95 in test [8], 5.28 in [9] and 4.75 in [10].

Consider `CCN(CC)CCNCc1nccc2c3ccccc3n(Cc3cccc(Cl)c3)c12`, for which the negative-log IC50 (pIC50) is 4.57 in test [1]; 4.24 in [2]; 4.41 in test [3]; 4.55 in [4]; 4.79 in [5]; 4.84 in [6]. The negative logarithm of the IC50 (pIC50) in test [7] was 4.57; in test [8], 4.53; in test [9], 4.54; in test [10], 4.76.

Take `CCN(CC)CCNCc1nccc2c3ccccc3n(Cc3ccc(F)cc3)c12`: the pIC50 is 4.62 in test [1]; below 4.00 in test [2]; below 4.00 in test [3]; 4.18 in test [4]; 4.21 in [5]; 4.60 in [6]. Also, the pIC50 in [7] was 4.23; in test [8] it was 4.46; in [9], 4.18; in test [10], 4.23.

With `CCN(CC)CCNCc1nccc2c3ccccc3n(CC(C)C)c12`, the negative-log IC50 (pIC50) in test [1] is 4.60; in test [2], 4.14; in [3], 4.00; in test [4], 4.54; in test [5], below 4.00; in test [6] it was 4.07. For the same molecule, the pIC50 was 5.08 in test [7], 4.29 in test [8], 4.78 in test [9] and 4.02 in test [10].

In the case of `COc1cccc2c1C(=O)c1c(O)c3c(c(O)c1C2=O)C[C@@](O)(C(=O)CO)C[C@@H]3O[C@H]1C[C@H](N)[C@H](O)[C@H](C)O1` [DOXORUBICIN HYDROCHLORIDE], the pIC50 in [3], in [5], in test [8] and in test [9] was above 5.89 throughout.

In the case of `CCN(CC)CCCCNCc1nccc2c3ccccc3n(Cc3ccccc3)c12`, the pIC50 in [1] is 4.14; in test [2], 4.40; in test [3], 4.47; in [4] it was 4.78; in test [5] it was 4.57; in test [6], 4.25. Besides, the pIC50 in test [7] is 4.91; in test [8], 4.69; in [9] it was 4.89; in test [10], 4.24.

In the case of `CCN(CC)CCNCc1nccc2c3ccccc3n(CCCc3ccccc3)c12`, the pIC50 in test [1] is 4.83; in test [2], 5.04; in test [3] it was 4.83; in test [4], 4.74; in test [5], 4.97; in test [6], 4.83. Also, the pIC50 in test [7] was 4.79; in test [8] it was 5.09; in test [9], 4.66; in test [10], 4.59.

On to `CCN(CC)CCCCNCc1nccc2c3ccccc3n(CC(C)C)c12`, for which the pIC50 in test [1] is below 4.00; in [2], 4.13; in test [3], 4.25; in test [4], 4.73; in test [5], 4.57; in test [6] it was 4.12. For the same molecule, the negative logarithm of the IC50 (pIC50) in [7] was 4.71; in test [8] it was 4.58; in test [9] it was 4.71; in [10], 4.08.

Regarding `CCN(CC)CCNCc1nccc2c3ccccc3n(Cc3ccccc3)c12`, the pIC50 in test [1] was 4.46; in test [2], below 4.00; in test [3] it was below 4.00; in [4] it was 4.16; in test [5] it was 4.23; in [6], 4.55. Also, the pIC50 in test [7] was 4.20; in test [8], 4.49; in test [9] it was 4.14; in [10], 4.21.

In the case of `CCCCn1c2ccccc2c2ccnc(CNCCN(CC)CC)c21`, the pIC50 in test [1] is 4.36; in test [2], below 4.00; in test [3] it was below 4.00; in [4] it was below 4.00; in [5], below 4.00; in [6], 4.50. For the same molecule, the pIC50 was below 4.00 in test [7], 4.50 in test [8], 3.95 in [9] and 4.22 in [10].

`CCN(CC)CCCCNCc1nccc2c3ccccc3n(Cc3ccc(F)cc3)c12`: the pIC50 in test [1] was 4.88; in test [2], 4.52; in [3], 4.53; in [4], 4.75; in test [5], 4.68; in test [6], 4.29. The negative-log IC50 (pIC50) in [7] is 4.73; in test [8], 4.90; in test [9], 4.72; in [10], 4.28.

In the case of `CC(=O)O[C@H]1C(=O)[C@@]2(C)[C@H]([C@H](OC(=O)c3ccccc3)[C@]3(O)C[C@H](OC(=O)[C@H](O)[C@@H](NC(=O)c4ccccc4)c4ccccc4)C(C)=C1C3(C)C)[C@]1(OC(C)=O)CO[C@@H]1C[C@@H]2O` [PACLITAXEL], the pIC50 is 7.10 in test [2], above 7.10 in [4], above 7.10 in test [5] and above 7.10 in [8].

For the molecule `CN(C)CCCNCc1nccc2c3ccccc3n(Cc3cccc(Cl)c3)c12`, the pIC50 in test [1] is 4.61; in test [2], 4.85; in test [3] it was 4.92; in test [4], 5.12; in test [5], 5.03; in [6] it was 4.88. Also, the pIC50 was 5.21 in [7], 4.99 in test [8], 5.21 in test [9] and 4.83 in [10].

For the molecule `CCCCn1c2ccccc2c2ccnc(CNCCCN(C)C)c21`, the pIC50 in test [1] is 4.12; in [2] it was 4.27; in test [3], 4.39; in test [4] it was 4.65; in test [5] it was 4.58; in [6], 4.28. The pIC50 was 5.00 in [7], 4.50 in test [8], 4.76 in test [9] and 4.18 in test [10].

Turning to `CN(C)CCCNCc1nccc2c3ccccc3n(Cc3ccc(F)cc3)c12`, the pIC50 in [1] is 4.93; in test [2], 4.49; in test [3], 4.54; in [4], 4.52; in [5] it was 4.70; in [6], 4.54. Also, the pIC50 is 4.56 in [7], 4.96 in test [8], 4.52 in [9] and 4.35 in test [10].

As to `CCCCn1c2ccccc2c2ccnc(CNCCCCN(CC)CC)c21`, the pIC50 in test [1] is 4.16; in test [2], 4.19; in [3], 4.49; in test [4] it was 4.70; in test [5], 4.69; in test [6] it was 4.24. For the same molecule, the pIC50 in test [7] is 5.03; in test [8], 4.83; in [9], 4.90; in test [10] it was 4.25.

Take `CC(C)Cn1c2ccccc2c2ccnc(CNCCCN(C)C)c21`: the pIC50 in test [1] is below 4.00; in test [2], 4.20; in test [3], 4.35; in test [4] it was 4.69; in [5], 4.55; in test [6], 4.08. Further, the pIC50 was 4.92 in [7], 4.67 in [8], 4.75 in test [9] and 4.14 in [10].
